Assay results as given in paper PMC3654042 (Environmental toxicology, 2012).
“Also recorded” adds a separate entry of the source. Read-outs that look alike come from different tables or passages of the source. Blank lines part the entries; values can stand above or below the compound they belong to.

Experiments:
[1] = biological target: T1, purified porcine liver PMPMEase (Sus scrofa, UniProt Q29550); assay: Inhibition of purified porcine liver PMPMEase; type: biochemical; conditions: for residual enzyme activity (suppressed to) / inhibition of PMPMEase: fragrance 1 mM, PMPMEase 5 µg, 1 mM RD-PNB, 1 h; for residual enzyme activity (suppressed to): % of uninhibited control
T1 sequence (Q29550 19-566): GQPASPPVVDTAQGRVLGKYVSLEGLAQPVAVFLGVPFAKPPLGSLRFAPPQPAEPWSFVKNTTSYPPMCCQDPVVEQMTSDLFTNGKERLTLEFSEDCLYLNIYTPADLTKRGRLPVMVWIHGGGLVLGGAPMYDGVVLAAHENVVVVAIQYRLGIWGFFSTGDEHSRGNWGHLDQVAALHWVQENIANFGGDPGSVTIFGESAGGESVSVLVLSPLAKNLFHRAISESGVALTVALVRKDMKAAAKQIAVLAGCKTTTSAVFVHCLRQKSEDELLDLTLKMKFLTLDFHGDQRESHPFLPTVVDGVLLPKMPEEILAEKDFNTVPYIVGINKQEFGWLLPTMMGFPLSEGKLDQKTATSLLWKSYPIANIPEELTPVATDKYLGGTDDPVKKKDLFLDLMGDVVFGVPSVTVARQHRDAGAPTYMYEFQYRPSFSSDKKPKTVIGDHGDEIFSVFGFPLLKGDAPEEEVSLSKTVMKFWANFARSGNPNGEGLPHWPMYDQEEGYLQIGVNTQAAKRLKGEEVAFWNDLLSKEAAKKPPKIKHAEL
Summary of the method: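 Single-concentration screen: test compound 1 mM in DMSO was incubated with 5 µg purified pig liver PMPMEase and 1 mM RD-PNB substrate for 1 h in 100 mM Tris–HCl, pH 7.4, at 37°C. Stopped with methanol, chilled on ice, and centrifuged at 5000 × g for 5 min. Residual activity was measured by reversed-phase HPLC of the supernatant, as % of uninhibited control, N = 3.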

[2] = test system: human neuroblastoma SH-SY5Y cells; assay: Cell viability; type: cell-based; conditions: for cell degeneration: SH-SY5Y cells, 1–200 µM, 48 h
Summary of the method: (§1)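 SH-SY5Y neuroblastoma cells grown in DMEM/F12 with 10% heat-inactivated FBS and penicillin/streptomycin at 37°C, 5% CO2, trypsinized at 80–90% confluence, and plated in 96-well plates. Exposed in serum-free DMEM/F12 to test compound (1–200 µM, acetone vehicle, 1% final), re-dosed identically at 24 h, for 48 h. Resazurin (0.05%) added for 2 h in the dark at room temperature. Fluorescence read at ex 560/em 590 nm as % of untreated control, mean ± SEM, N = 4.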

[3] = test system: human lung cancer A549 cells; assay: Apoptosis assay; type: cell-based; conditions: 0–10 µM, serum-free medium
Summary of the method: (§2)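 Treatment at 0–10 µM in serum-free medium at 37°C in 5% CO2/95% humidified air, one addition per well. Exposure is 24 h per methods and 48 h per figure legend. A549 were seeded at 2 × 10^5 per well and SH-SY5Y at 3 × 10^5 per well in 24-well plates. Stained in the dark with EB/AO 10 µg/mL for 15 min and viewed at 400× with 480/30 nm excitation. Green nuclei were scored live, condensed or fragmented orange chromatin apoptotic, and normal orange nuclei necrotic.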

[4] = test system: human neuroblastoma SH-SY5Y cells; assay: Apoptosis assay; type: cell-based; conditions: 0–10 µM, serum-free medium
Summary of the method: as §2

[5] = test system: human lung cancer A549 cells; assay: Cell viability; type: cell-based; conditions: for cell degeneration: A549 cells, 1–200 µM, 48 h
Summary of the method: as §1, with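 “A549” for “SH-SY5Y neuroblastoma”, “seeded” for “plated”, “Treated with” for “Exposed in serum-free DMEM/F12 to”, “final) in serum-free RPMI 1640/F12, with the same dose re-added” for “final), re-dosed identically”, “nm and expressed” for “nm”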

[6] = purified porcine liver PMPMEase, RD-PNB substrate

residual enzyme activity (suppressed to) [1]: less than 25%
Ki [1, 6]: 12 µM
Compound: CCCCCCCCC1CCC(=O)O1 (stereo not drawn) [Dodecalactone, γ-dodecalactone]

EC50 ([2]; Homo sapiens, SH-SY5Y, read-out: EC50 cell degeneration): 26 µM
Ki [1]: 11 µM
residual enzyme activity (suppressed to) [1]: less than 25%
EC50 ([5]; Homo sapiens, A549, read-out: EC50 cell degeneration): 58 µM
Compound: CC1COCc2cc3c(cc21)C(C)(C)C(C)C3(C)C (stereo not drawn) [Galaxolide]
cell degeneration [2]: significant degeneration
apoptosis (AO/EB staining, words) [3]: induced apoptosis
apoptosis (AO/EB staining, words) [4]: induced apoptosis
cell degeneration [5]: significant degeneration

Ki [1]: 173 µM
IC50 ([1]; IC50, purified porcine liver PMPMEase, value as worded in text): > 1000 µM
inhibition of PMPMEase [1]: 60%
residual enzyme activity (suppressed to) [1]: less than 25%
Compound: CCCCC=O [Pentanal, pentanal]

Compound: CC(=O)c1cc2c(cc1C)C(C)(C)C(C)CC2(C)C (stereo not drawn) [Tonalide]
cell degeneration [2]: significant degeneration
apoptosis (AO/EB staining, words) [3]: apoptosis was observed in a concentration-dependent manner; also recorded: induced apoptosis
apoptosis (AO/EB staining, words) [4]: apoptosis was observed in a concentration-dependent manner; also recorded: induced apoptosis
residual enzyme activity (suppressed to) [1]: less than 25%
Ki [1, 6]: 14 µM
cell degeneration [5]: significant degeneration
EC50 ([5]; read-out: EC50 cell degeneration, lung cancer A549 cells, resazurin reduction): 14 µM

residual enzyme activity (suppressed to) [1]: less than 25%
Ki [1, 6]: 4 µM
Compound: CC1=C(C=O)C(C)(C)CCC1 [β-Cyclocitral, β-cyclocitral]

inhibition of PMPMEase [1]: 30%
residual enzyme activity (suppressed to) [1]: less than 25%
Compound: CCCCC1CCCCC(=O)O1 (stereo not drawn) [ε-decalactone]

residual enzyme activity (suppressed to) [1]: less than 25%
Ki [1, 6]: 46 µM
Compound: O=C1CCCCCCCCCCCCCCO1 [ω-Pentadecalactone, ω-pentadecalactone]
